Experimental data: the EternaBench riboswitch data

Test system: MS2 coat protein
Assay: apparent Kd, MS2 coat protein; higher = weaker binding; RNA-MaP array; FMN 200 µM where present
Summary of the method: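 Stalled E. coli RNA polymerase transcribed the designs on Illumina sequencing-chip clusters. SNAP-549-labelled MS2 coat protein was titrated from 0.7 or 1.5 nM, doubling to 3 µM, without and then with constant ligand, in 100 mM Tris-HCl pH 7.5, 80 mM KCl, 4 mM MgCl2, BSA, DTT, yeast tRNA and Tween-20. Per-cluster binding curves were fitted to green signal normalised to red-channel RNA signal and control-cluster median Fmax. The apparent Kd is the median of the filtered fits.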

[1] = designed as: OFF switch for flavin mononucleotide, no ligand
[2] = ligand present: flavin mononucleotide, designed as: OFF switch for flavin mononucleotide
[3] = designed as: ON switch for flavin mononucleotide, no ligand
[4] = ligand present: flavin mononucleotide, designed as: ON switch for flavin mononucleotide

| Sequence | apparent Kd [1] [nM] | apparent Kd [2] [nM] | apparent Kd [3] [nM] | apparent Kd [4] [nM] |
| --- | --- | --- | --- | --- |
| UAUAUAUAGUAAGGAUAUGUAUAUAUUUUAUUAACAGAAGGUACUGACAUGAGGAUCACCCAUGUUUUAGUGUGGGCAUGUAGA | 76.7 | 100 |  |  |
| UAUAUAUAGUAAGGAUAUGUAUUUGUUUUAUAAACAGAAGGUACUGACAUGAGGAUCACCCAUGUUUUAGUGUGGGCAUGUAGA | 39.5 | 41.4 |  |  |
| UAUAUGUCAGGAUAUCGAUUGGAACGGAAUUCGGUUCUGGUUGAGAAGGGACAUGAGGAUCACCCAUGUUUUUC | 36.2 | 222 |  |  |
| UAUAUUAUUAUAGGAUAUGGAUACGAUGCGUAUCCAGAAGGGUGAUUAUAAUAUAAUCUAUACAUGAGGAUCACCCAUGUUUAU |  |  | 303 | 73.9 |
| UAUGACAUGAGGAUCACCCAUGUCAGCGAGAAAUGAGAGUCACAGGAUAUGUUUUCGGCCGGCAGACAGAAGGGUGACCCUCAG |  |  | 7.21 | 6.89 |
| UAUGGUAAAGUCAGGAUAUACGUACAUCGUUCUAGGUAGAAGGGACAUGAGGAUCACCCAUGUAUGGUAGUGUU | 106 | 107 |  |  |
| UAUGUCUUUGUGAGGAUAUACUUUGUUUGGUCGUAGUAGAAGGCACAUGAGGAUCACCCAUGUAGAUUUUUGGU | 23.1 | 36.1 |  |  |
| UAUUAAAACGAGAAGGGAGUACAUGAGGAUCACCCAUGUGCCUCAUAAUACUCAGGAUAUCGUGAUUGGGUCACCAGCUGGGUG | 509 | 29.3 |  |  |
| UAUUCAUACGAAGGAUAUGGUUACAUGAGGAUCACCCAUGUAUGUAUAUUGAUCUAGUUAUUUAACCAGAAGGUCGAAUAUAAA | 35.4 | 72.6 |  |  |
| UAUUUAAUCAUAGGAUAUAGUGUGAAAUUUGGACUAGAAGGAUGUAACAUGAGGAUCACCCAUGUGGUAAGUGGGACACAGUGA |  |  | 106 | 177 |
| UAUUUUAACUAAGGAUAUCUGUAUUAUGUAGAAACAUGAGGAUCACCCAUGUUCUUGAUAUUAUAGGAGAAGGUAGAUGAAUAA |  |  | 6.6 | 5.72 |
| UCAAGUAUGUAGGAUAUCGAUGUCUUCGGACAUCGAGAAGGACGUACAUGAGGAUCACCCAUGUAACUUGCAUG | 60.5 | 37.4 |  |  |
| UCACGGGACUAAGGAUAUACAUGAUCCAUUUUUGUAGAAGGUAGAAUGUUAGAUCAUAAACUAAACAUGAGGAUCACCCAUGUU | 23.5 | 22.5 |  |  |
| UCACGGGAUUGAGGAUAUAUAUUAAUUUUUUUUAUAGAAGGCAAAUUGUUAGAUUAUUCACUAUACAUGAGGAUCACCCAUGUU | 29.3 | 26.6 |  |  |
| UCAGGCUUCGAGAAGGACAUGAGGAUCACCCAUGUGCGUGUGAAGCAGCCAAAAGGCUGCAUCAUGUAGGAUAUCGGAGUCUGC | 81.8 | 552 |  |  |
| UCAGGCUUCGAGAAGGACAUGAGGAUCACCCAUGUGCGUGUGAAGCAGCCGUGAGGCUGCAUCAUGUAGGAUAUCGGAGUCUGG | 74 | 583 |  |  |
| UCAGUAGAGUCAGGAUAUACGAAAGUAGAUCCUUACAUGAGGAUCACCCAUGUAGAAGGGACUCUACUGUAAGUCGGAAACGAC | 14.1 | 69.1 |  |  |
| UCAUAAAAGAUCCUAUUUAUCUACAUGAGGAUCACCCAUGUGCAGGAUAUGCUAUAUUUAAUAAAGCAGAAGGGCAAUAACCGC | 127 | 309 |  |  |
| UCAUACGAUGAGGAUAUCUCCGUUAAAGUAUGUAGAGAAGGCGUUACAUGAGGAUCACCCAUGUUUGUGGGCAG | 304 | 385 |  |  |
| UCAUACGGUGAGGAUAUCUCCGCUAAAGUGUGUAGAGAAGGCGCUACAUGAGGAUCACCCAUGUUUGUGGGCAG | 402 | 149 |  |  |
| UCAUACGUUGAGGAUAUGUCAGUUAGAAUAUUUACAGAAGGCGAUACAUGAGGAUCACCCAUGUUUAUGGGCAU | 188 | 207 |  |  |

| Sequence | apparent Kd [1] [nM] | apparent Kd [2] [nM] | apparent Kd [3] [nM] | apparent Kd [4] [nM] |
| --- | --- | --- | --- | --- |
| UCAUAUUUACAAGGAUAUCAAUUAAUUAAACAUCCUACAUGAGGAUCACCCAUGUUAAAAUAUUAUGAGAAGGUGUAUUGUCGG |  |  | 32.7 | 40.3 |
| UCAUCAAAUUGAACAUGAGGAUCACCCAUGUAGGAUUAGCCACAGGAUAUCCGUGCUAGAAUGUGGGAGAAGGGUGGUCACUCC |  |  | 334 | 64.5 |
| UCAUGUCCUGAGGAUAUGUAGCGGAUAAACGCAACAGAAGGCAGGACAUGAGGAUCACCCAUGUGUGCCUUCUA | 96.6 | 14.2 |  |  |
| UCAUUGAUUGUGAGGAUAUCGAUGUGAUGGUUUGUCGAGAAGGCACAUGAGGAUCACCCAUGUGGGUGUGGGCU | 864 | 242 |  |  |
| UCAUUUAUUACAGGAUAUGUUAGAAUUCAGUUGUUUGGUUAUUACAUAUUAACAGAAGGGUAGAACAUGAGGAUCACCCAUGUA |  |  | 114 | 81.5 |
| UCCACUACUGAGAAGGGAUACAUAUAGUUCUAGUCAGGAUAUCGAUACAGUGCAGCAUGAGGACAUGAGGAUCACCCAUGUAUU |  |  | 22.1 | 16.2 |
| UCCAUCCCUGUGAGGAUAUCGUCCGUUUUUUGUUCCGAGAAGGCACAUGAGGAUCACCCAUGUUUUUUGUUUUU | 29.4 | 58.8 |  |  |
| UCCCUUGCUGGAGGAUAUCGCACAUGAGGAUCACCCAUGUCGGCACUCGGGCGCAUCCUCUUGGACGAGAAGGCCAGGAGGUAC | 179 | 79.4 |  |  |
| UCCGUAAUUCUGAGCUUCGCGAUGAGAAGGGUAGAGGCUGGGUCCUACAUGAGGAUCACCCAUGUACAGGAUAUCAUUGCACGA | 14.1 | 30.3 |  |  |
| UCCUACAUCGGAGGAUAUCAUGUGUAAACAUGAGGAUCACCCAUGUCGUACGAGAGUACGGAGAUUGAGAAGGCCGAUGUAGGU |  |  | 96 | 17.2 |
| UCCUACAUGGGAGGAUAUCCUCAAGAGACAUGAGGAUCACCCAUGUAUUAUAUGCCUCAUGGCAUGGAGAAGGCCCAUGUAGGU |  |  | 205 | 157 |
| UCCUCACAUGAGGAUCACCCAUGUCAGGAUAUCUGCGAGCAUUGGCCAAGGCCGCUCAGGAGAAGGGACGUCAA | 17.1 | 27.4 |  |  |
| UCCUCGAUGUAGAAGGCCGCGUCCGGCUCACGCGGAGGAUAUACAUGAGGAUCACCCAUGUGUCUGUGGCUAAUAUGGUACGGA | 120 | 14.4 |  |  |
| UCCUGAUUGAGAGGUAGGAGUGGUAGAAGGCGACCGGUGCCAGAUGACAUGAGGAUCACCCAUGUCGAGGAUAUACCACAGAAU | 6.96 | 13.1 |  |  |
| UCCUUGUCCUGAGGAUAUCCGUGGUGACCGAAAGGAGAAGGCAGGACAUGAGGAUCACCCAUGUACCCAGAAAACGUGCAGAGA | 35.9 | 232 |  |  |
| UCCUUGUCCUGAGGAUAUCCGUGGUUACCGAAAGGAGAAGGCAGGACAUGAGGAUCACCCAUGUACCCAGAAAACGUGCAGAGU | 125 | 381 |  |  |
| UCGAACUUUCAUGUAAUUCGCACAUGAGGAUCACCCAUGUACGAGGAUAUGUACCUGAACGGCUAACAGAAGGCGUACUGGGCA | 242 | 83.3 |  |  |
| UCGACCAGCGCCAGCCGAACAUGAGGAUCACCCAUGUACUCCAGAAGGCCGCCCAAGAACGGAGUGGAGGAUAUGGAGGUUCUC |  |  | 38 | 35.5 |
| UCGACCCUAGGAUAUACAUGAGGAUCACCCAUGUUUGUCGAAGAACGAACAGUCCUCAGUAGAAGGAGGACGAA | 22.3 | 23.8 |  |  |
| UCGAUAAGGAGAGGAUAUGGACAUGAGGAUCACCCAUGUACAUGGGAAUAUAUACUGAAUUUUUACUAGAAGGCUUACAUAAUU | 16.4 | 14.8 |  |  |
| UCGAUGCUAGGAUAUACGUAUACCUCCACCGUUGAUUCCUCACAUGAGGAUCACCCAUGUAGAAGGAGCAUCUA | 79.8 | 137 |  |  |
